Laboratory results published in ChEMBL document CHEMBL4689842, “EUbOPEN Chemogenomics Library wave 1” (2021).

Test system: HEK-293T
Assay: Multiplex assay against HEK293T;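 as to Population Tubulin-Different-Phenotype (%): share of the cells with healthy nuclei that show this phenotype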
Format: toxicity, cell-based
Details: human
How it was run: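 Four dyes were applied at seeding to live cells: Hoechst33342, BioTracker Green Microtubule Cytoskeleton Dye, MitoTracker Red and Annexin V Alexa Fluor 680. Imaging after compound addition used a CQ1 microscope at 37°C and 5% CO2. CellPathfinder machine-learning gating then sorted cells into Hoechst high-intensity objects or normal cells, normal cells into healthy, pyknosed or fragmented nuclei, and pyknosed cells into mitotic or apoptotic, with tubulin, mitochondrial-mass and membrane-permeability phenotypes given as per cents of healthy-nucleus cells.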

[1] = 12 h, 1 µM, compound concentration 1 uM, replicate 1
[2] = 12 h, 1 µM, compound concentration 1 uM, replicate 2
[3] = 12 h, 10 µM, compound concentration 10 uM, replicate 1
[4] = 12 h, 10 µM, compound concentration 10 uM, replicate 2
[5] = 24 h, 1 µM, compound concentration 1 uM, replicate 1
[6] = 24 h, 1 µM, compound concentration 1 uM, replicate 2
[7] = 24 h, 10 µM, compound concentration 10 uM, replicate 1
[8] = 24 h, 10 µM, compound concentration 10 uM, replicate 2
[9] = 48 h, 1 µM, compound concentration 1 uM, replicate 1
[10] = 48 h, 1 µM, compound concentration 1 uM, replicate 2
[11] = 48 h, 10 µM, compound concentration 10 uM, replicate 1
[12] = 48 h, 10 µM, compound concentration 10 uM, replicate 2

COc1ccc(S(=O)(=O)N(CCO)c2ccccc2CN(C)C/C=C/c2ccc(Cl)cc2)cc1.O=P(O)(O)O
Population Apoptotic (%) [1]: 42%
Population Fragmented Nuclei (%) [1]: 11%
Population Healthy Nuclei (%) [1]: 28%
Population Hoechst High Intensity Objects (%) [1]: 16%
Population Membrane Permeable-Phenotype (%) [1]: 6%
Population Mitochondria Different-Phenotype (%) [1]: 79%
Population Mitotic Cells (%) [1]: 57%
Population Normal (%) [1]: 83%
Population Pyknosed Nuclei (%) [1]: 59%
Population Tubulin-Different-Phenotype (%) [1]: 87%
Total Cell Count [1]: 585
Population Apoptotic (%) [2]: 35%
Population Fragmented Nuclei (%) [2]: 1%
Population Healthy Nuclei (%) [2]: 67%
Population Hoechst High Intensity Objects (%) [2]: 7%
Population Membrane Permeable-Phenotype (%) [2]: 3%
Population Mitochondria Different-Phenotype (%) [2]: 90%
Population Mitotic Cells (%) [2]: 64%
Population Normal (%) [2]: 92%
Population Pyknosed Nuclei (%) [2]: 30%
Population Tubulin-Different-Phenotype (%) [2]: 90%
Total Cell Count [2]: 929
Population Apoptotic (%) [3]: 14%
Population Fragmented Nuclei (%) [3]: 11%
Population Healthy Nuclei (%) [3]: 67%
Population Hoechst High Intensity Objects (%) [3]: 8%
Population Membrane Permeable-Phenotype (%) [3]: 6%
Population Mitochondria Different-Phenotype (%) [3]: 9%
Population Mitotic Cells (%) [3]: 85%
Population Normal (%) [3]: 91%
Population Pyknosed Nuclei (%) [3]: 21%
Population Tubulin-Different-Phenotype (%) [3]: 25%
Total Cell Count [3]: 633
Population Apoptotic (%) [4]: 13%
Population Fragmented Nuclei (%) [4]: 6%
Population Healthy Nuclei (%) [4]: 87%
Population Hoechst High Intensity Objects (%) [4]: 3%
Population Mitochondria Different-Phenotype (%) [4]: 21%
Population Mitotic Cells (%) [4]: 86%
Population Normal (%) [4]: 96%
Population Pyknosed Nuclei (%) [4]: 6%
Population Tubulin-Different-Phenotype (%) [4]: 36%
Total Cell Count [4]: 1412
Population Apoptotic (%) [5]: 61%
Population Fragmented Nuclei (%) [5]: 13%
Population Healthy Nuclei (%) [5]: 25%
Population Hoechst High Intensity Objects (%) [5]: 18%
Population Membrane Permeable-Phenotype (%) [5]: 7%
Population Mitochondria Different-Phenotype (%) [5]: 81%
Population Mitotic Cells (%) [5]: 38%
Population Normal (%) [5]: 81%
Population Pyknosed Nuclei (%) [5]: 60%
Population Tubulin-Different-Phenotype (%) [5]: 85%
Total Cell Count [5]: 551
Population Apoptotic (%) [6]: 43%
Population Fragmented Nuclei (%) [6]: 1%
Population Healthy Nuclei (%) [6]: 59%
Population Hoechst High Intensity Objects (%) [6]: 10%
Population Membrane Permeable-Phenotype (%) [6]: 2%
Population Mitochondria Different-Phenotype (%) [6]: 95%
Population Mitotic Cells (%) [6]: 56%
Population Normal (%) [6]: 89%
Population Pyknosed Nuclei (%) [6]: 38%
Population Tubulin-Different-Phenotype (%) [6]: 77%
Total Cell Count [6]: 913
Population Apoptotic (%) [7]: 17%
Population Fragmented Nuclei (%) [7]: 8%
Population Healthy Nuclei (%) [7]: 80%
Population Hoechst High Intensity Objects (%) [7]: 6%
Population Membrane Permeable-Phenotype (%) [7]: 10%
Population Mitochondria Different-Phenotype (%) [7]: 8%
Population Mitotic Cells (%) [7]: 82%
Population Normal (%) [7]: 93%
Population Pyknosed Nuclei (%) [7]: 11%
Population Tubulin-Different-Phenotype (%) [7]: 31%
Total Cell Count [7]: 745
Population Apoptotic (%) [8]: 5%
Population Fragmented Nuclei (%) [8]: 15%
Population Hoechst High Intensity Objects (%) [8]: 2%
Population Mitotic Cells (%) [8]: 94%
Population Normal (%) [8]: 97%
Population Pyknosed Nuclei (%) [8]: 4%
Population Tubulin-Different-Phenotype (%) [8]: 37%
Total Cell Count [8]: 2203

Cc1ccc(C(=O)Nc2cccc(C(F)(F)F)c2)cc1Nc1nc(-c2cccnc2)nc2c1cnn2C
Population Apoptotic (%) [1]: 63%
Population Fragmented Nuclei (%) [1]: 15%
Population Healthy Nuclei (%) [1]: 33%
Population Hoechst High Intensity Objects (%) [1]: 19%
Population Membrane Permeable-Phenotype (%) [1]: 1%
Population Mitochondria Different-Phenotype (%) [1]: 94%
Population Mitotic Cells (%) [1]: 36%
Population Normal (%) [1]: 80%
Population Pyknosed Nuclei (%) [1]: 50%
Population Tubulin-Different-Phenotype (%) [1]: 94%
Total Cell Count [1]: 318
Population Apoptotic (%) [2]: 27%
Population Fragmented Nuclei (%) [2]: 7%
Population Healthy Nuclei (%) [2]: 25%
Population Hoechst High Intensity Objects (%) [2]: 9%
Population Membrane Permeable-Phenotype (%) [2]: 7%
Population Mitochondria Different-Phenotype (%) [2]: 52%
Population Mitotic Cells (%) [2]: 72%
Population Normal (%) [2]: 90%
Population Pyknosed Nuclei (%) [2]: 66%
Population Tubulin-Different-Phenotype (%) [2]: 89%
Total Cell Count [2]: 162
Population Apoptotic (%) [3]: 86%
Population Fragmented Nuclei (%) [3]: 16%
Population Healthy Nuclei (%) [3]: 7%
Population Hoechst High Intensity Objects (%) [3]: 19%
Population Membrane Permeable-Phenotype (%) [3]: 8%
Population Mitochondria Different-Phenotype (%) [3]: 91%
Population Mitotic Cells (%) [3]: 13%
Population Normal (%) [3]: 80%
Population Pyknosed Nuclei (%) [3]: 75%
Population Tubulin-Different-Phenotype (%) [3]: 91%
Total Cell Count [3]: 200
Population Apoptotic (%) [4]: 78%
Population Fragmented Nuclei (%) [4]: 5%
Population Healthy Nuclei (%) [4]: 13%
Population Hoechst High Intensity Objects (%) [4]: 5%
Population Membrane Permeable-Phenotype (%) [4]: 4%
Population Mitochondria Different-Phenotype (%) [4]: 96%
Population Mitotic Cells (%) [4]: 21%
Population Normal (%) [4]: 94%
Population Pyknosed Nuclei (%) [4]: 81%
Population Tubulin-Different-Phenotype (%) [4]: 92%
Total Cell Count [4]: 190
Population Apoptotic (%) [5]: 64%
Population Fragmented Nuclei (%) [5]: 14%
Population Healthy Nuclei (%) [5]: 38%
Population Hoechst High Intensity Objects (%) [5]: 16%
Population Membrane Permeable-Phenotype (%) [5]: 2%
Population Mitochondria Different-Phenotype (%) [5]: 92%
Population Mitotic Cells (%) [5]: 35%
Population Normal (%) [5]: 83%
Population Pyknosed Nuclei (%) [5]: 46%
Population Tubulin-Different-Phenotype (%) [5]: 90%
Total Cell Count [5]: 330
Population Apoptotic (%) [6]: 51%
Population Fragmented Nuclei (%) [6]: 7%
Population Healthy Nuclei (%) [6]: 43%
Population Hoechst High Intensity Objects (%) [6]: 6%
Population Membrane Permeable-Phenotype (%) [6]: 11%
Population Mitochondria Different-Phenotype (%) [6]: 64%
Population Mitotic Cells (%) [6]: 48%
Population Normal (%) [6]: 93%
Population Pyknosed Nuclei (%) [6]: 48%
Population Tubulin-Different-Phenotype (%) [6]: 97%
Total Cell Count [6]: 172
Population Apoptotic (%) [7]: 89%
Population Fragmented Nuclei (%) [7]: 16%
Population Healthy Nuclei (%) [7]: 10%
Population Hoechst High Intensity Objects (%) [7]: 22%
Population Membrane Permeable-Phenotype (%) [7]: 0%
Population Mitochondria Different-Phenotype (%) [7]: 100%
Population Mitotic Cells (%) [7]: 10%
Population Normal (%) [7]: 77%
Population Pyknosed Nuclei (%) [7]: 72%
Population Tubulin-Different-Phenotype (%) [7]: 100%
Total Cell Count [7]: 225
Population Apoptotic (%) [8]: 85%
Population Fragmented Nuclei (%) [8]: 5%
Population Healthy Nuclei (%) [8]: 24%
Population Hoechst High Intensity Objects (%) [8]: 4%
Population Membrane Permeable-Phenotype (%) [8]: 4%
Population Mitochondria Different-Phenotype (%) [8]: 95%
Population Mitotic Cells (%) [8]: 14%
Population Normal (%) [8]: 95%
Population Pyknosed Nuclei (%) [8]: 70%
Population Tubulin-Different-Phenotype (%) [8]: 95%
Total Cell Count [8]: 205
Population Apoptotic (%) [9]: 52%
Population Fragmented Nuclei (%) [9]: 21%
Population Healthy Nuclei (%) [9]: 45%
Population Hoechst High Intensity Objects (%) [9]: 15%
Population Membrane Permeable-Phenotype (%) [9]: 4%
Population Mitochondria Different-Phenotype (%) [9]: 74%
Population Mitotic Cells (%) [9]: 47%
Population Normal (%) [9]: 84%
Population Pyknosed Nuclei (%) [9]: 33%
Population Tubulin-Different-Phenotype (%) [9]: 88%
Total Cell Count [9]: 371
Population Apoptotic (%) [10]: 47%
Population Fragmented Nuclei (%) [10]: 6%
Population Healthy Nuclei (%) [10]: 63%
Population Hoechst High Intensity Objects (%) [10]: 9%
Population Membrane Permeable-Phenotype (%) [10]: 8%
Population Mitochondria Different-Phenotype (%) [10]: 43%
Population Mitotic Cells (%) [10]: 52%
Population Normal (%) [10]: 90%
Population Pyknosed Nuclei (%) [10]: 30%
Population Tubulin-Different-Phenotype (%) [10]: 96%
Total Cell Count [10]: 230
Population Apoptotic (%) [11]: 86%
Population Fragmented Nuclei (%) [11]: 23%
Population Healthy Nuclei (%) [11]: 15%
Population Hoechst High Intensity Objects (%) [11]: 20%
Population Membrane Permeable-Phenotype (%) [11]: 6%
Population Mitochondria Different-Phenotype (%) [11]: 100%
Population Mitotic Cells (%) [11]: 13%
Population Normal (%) [11]: 79%
Population Pyknosed Nuclei (%) [11]: 60%
Population Tubulin-Different-Phenotype (%) [11]: 96%
Total Cell Count [11]: 258
Population Apoptotic (%) [12]: 89%
Population Fragmented Nuclei (%) [12]: 8%
Population Healthy Nuclei (%) [12]: 29%
Population Hoechst High Intensity Objects (%) [12]: 7%
Population Membrane Permeable-Phenotype (%) [12]: 1%
Population Mitochondria Different-Phenotype (%) [12]: 93%
Population Mitotic Cells (%) [12]: 10%
Population Normal (%) [12]: 92%
Population Pyknosed Nuclei (%) [12]: 61%
Population Tubulin-Different-Phenotype (%) [12]: 93%
Total Cell Count [12]: 209
